What was measured:
[1] = molecular target: Adenosine receptor A2a (Homo sapiens, UniProt P29274); assay: Displacement of [3H]NECA from human A2A adenosine receptor expressed in CHO cell membranes
In short: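 Crude membranes from stably transfected CHO cells, prepared by a two-step spin (1,000 x g, then 100,000 x g). Competition with 10 nM [3H]NECA, with nonspecific binding measured in presence of 100 µM R-PIA. Ki derived from competition experiments.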

[2] = molecular target: T1, Adenosine receptor A1 (Homo sapiens, UniProt P30542); assay: Displacement of [3H]CCPA from human A1 adenosine receptor expressed in CHO cell membranes
T1 sequence (P30542 whole entry): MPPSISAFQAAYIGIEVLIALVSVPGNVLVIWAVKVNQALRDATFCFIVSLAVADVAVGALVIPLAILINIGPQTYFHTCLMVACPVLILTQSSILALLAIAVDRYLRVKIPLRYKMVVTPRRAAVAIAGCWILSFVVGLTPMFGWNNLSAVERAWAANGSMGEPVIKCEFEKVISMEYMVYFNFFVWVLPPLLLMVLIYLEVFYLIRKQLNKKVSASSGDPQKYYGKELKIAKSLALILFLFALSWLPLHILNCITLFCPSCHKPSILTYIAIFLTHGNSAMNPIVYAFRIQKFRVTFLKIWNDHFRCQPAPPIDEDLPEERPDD
In short: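 Membranes from stably transfected CHO cells (1,000 x g spin to clear nuclei and debris, then 100,000 x g pellet), resuspended in binding buffer and frozen. Competition against 1 nM [3H]CCPA; nonspecific binding defined with 1 mM theophylline. Ki calculated from competition curves.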

[3] = species: Homo sapiens; assay: Selectivity index, ratio of Ki for human A3 adenosine receptor to Ki for human A2A adenosine receptor
[4] = molecular target: T2, Adenosine receptor A3 (Homo sapiens, UniProt P0DMS8); assay: Displacement of [3H]HEMADO from human A3 adenosine receptor expressed in CHO cell membranes
T2 sequence (P0DMS8 whole entry): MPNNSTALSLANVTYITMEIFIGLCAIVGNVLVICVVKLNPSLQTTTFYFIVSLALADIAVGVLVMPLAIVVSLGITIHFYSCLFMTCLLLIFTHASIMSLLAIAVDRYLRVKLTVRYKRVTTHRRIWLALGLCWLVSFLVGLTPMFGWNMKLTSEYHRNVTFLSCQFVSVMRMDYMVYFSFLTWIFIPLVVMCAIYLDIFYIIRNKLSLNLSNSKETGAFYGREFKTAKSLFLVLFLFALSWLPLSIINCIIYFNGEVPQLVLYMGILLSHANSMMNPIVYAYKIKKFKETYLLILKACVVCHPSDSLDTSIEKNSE
In short: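 Two-step centrifugation (1,000 x g, then 100,000 x g) of stably transfected CHO cells gave the membranes. Displacement of 1 nM [3H]HEMADO; nonspecific binding taken with 100 µM R-PIA. Ki computed from competition data.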

[5] = species: Homo sapiens; assay: Selectivity index, ratio of Ki for human A1 adenosine receptor to Ki for human A2A adenosine receptor
[6] = molecular target: T3, Adenosine receptor A2b (Homo sapiens, UniProt P29275); assay: Antagonist activity at human A2B adenosine receptor expressed in CHO cell membranes assessed as inhibition of NECA stimulated adenylyl cyclase activity; type: functional, cell-based
T3 sequence (P29275 whole entry): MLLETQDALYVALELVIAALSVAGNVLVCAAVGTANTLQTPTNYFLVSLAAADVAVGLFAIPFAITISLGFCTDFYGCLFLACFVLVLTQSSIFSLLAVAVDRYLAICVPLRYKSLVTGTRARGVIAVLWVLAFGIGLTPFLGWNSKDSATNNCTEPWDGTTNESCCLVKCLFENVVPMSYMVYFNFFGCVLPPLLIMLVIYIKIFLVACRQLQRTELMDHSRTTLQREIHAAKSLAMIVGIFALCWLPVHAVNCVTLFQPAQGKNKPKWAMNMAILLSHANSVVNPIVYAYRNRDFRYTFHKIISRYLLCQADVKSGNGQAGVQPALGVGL
In short: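 CHO cells stably expressing hA2B; crude membranes from a single high-speed spin, resuspended in 50 mM Tris/HCl pH 7.4 and used fresh. Incubated 20 min with about 150,000 cpm [α-32P]ATP in a mixture without EDTA and NaCl. IC50 for inhibition of NECA-stimulated cyclase obtained by Hill equation fit.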

Chain of Adenosine receptor A2a (P29274 whole entry): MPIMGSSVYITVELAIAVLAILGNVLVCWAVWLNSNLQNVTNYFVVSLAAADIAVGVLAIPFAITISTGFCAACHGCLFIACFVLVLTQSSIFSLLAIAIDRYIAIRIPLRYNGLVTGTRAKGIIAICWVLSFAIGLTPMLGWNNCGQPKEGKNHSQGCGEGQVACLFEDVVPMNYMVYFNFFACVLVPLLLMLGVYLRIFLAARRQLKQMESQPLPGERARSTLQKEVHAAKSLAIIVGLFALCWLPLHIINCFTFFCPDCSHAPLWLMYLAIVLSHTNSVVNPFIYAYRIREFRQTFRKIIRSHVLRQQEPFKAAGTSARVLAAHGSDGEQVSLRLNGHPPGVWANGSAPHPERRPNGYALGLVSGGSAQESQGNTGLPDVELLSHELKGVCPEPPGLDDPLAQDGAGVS

Structure (SMILES): O=C(Cc1ccccc1)Nc1nc(NCc2ccccc2)nc2nc(-c3ccco3)nn12
- Ki [1]: 0.00539 µM
- Ki ([2]; read-out: Ki): 0.676 µM
- Ratio Ki [3]: 8.44
- Ki [4]: 0.0455 µM
- Ratio Ki [5]: 125
- IC50 [6]: 7.62 µM

Structure (SMILES): CC(C)Nc1nc(NC(=O)c2ccccc2)n2nc(-c3ccco3)nc2n1
- Ki [1]: 2.15 µM
- Ki ([2]; read-out: Ki): 24.4 µM
- Ratio Ki [3]: 6.23
- Ki [4]: 13.4 µM
- Ratio Ki [5]: 11.3
- IC50 [6]: > 30 µM

Structure (SMILES): CC(C)Nc1nc(NC(=O)Nc2ccccc2)n2nc(-c3ccco3)nc2n1
- Ki [1]: 0.0869 µM
- Ki ([2]; read-out: Ki): 1.18 µM
- Ratio Ki [3]: 1.96
- Ki [4]: 0.17 µM
- Ratio Ki [5]: 13.6
- IC50 [6]: > 30 µM

Structure (SMILES): c1ccc(CNc2nc(NCc3ccccc3)n3nc(-c4ccco4)nc3n2)cc1
- Ki [1]: 0.0204 µM
- Ki ([2]; read-out: Ki): 0.784 µM
- Ratio Ki [3]: 1.81
- Ki [4]: 0.037 µM
- Ratio Ki [5]: 38.4
- IC50 [6]: 11.8 µM

Structure (SMILES): CNc1nc(NC(=O)c2ccccc2)n2nc(-c3ccco3)nc2n1
- Ki [1]: 0.194 µM
- Ki ([2]; read-out: Ki): 10.5 µM
- Ratio Ki [3]: 47.6
- Ki [4]: 9.24 µM
- Ratio Ki [5]: 54.1
- IC50 [6]: > 30 µM

Structure (SMILES): Fc1ccc(CNc2nc(Oc3ccccc3)nc3nc(-c4ccco4)nn23)cc1
- Ki [1]: 0.905 µM
- Ki ([2]; read-out: Ki): > 100 µM
- Ratio Ki [3]: > 110
- Ki [4]: > 100 µM
- Ratio Ki [5]: > 110
- IC50 [6]: > 30 µM

Structure (SMILES): CNc1nc(NC2CCCCC2)n2nc(-c3ccco3)nc2n1
- Ki [1]: 0.143 µM
- Ki ([2]; read-out: Ki): 0.361 µM
- Ratio Ki [3]: 6.33
- Ki [4]: 0.905 µM
- Ratio Ki [5]: 2.52
- IC50 [6]: > 30 µM

Structure (SMILES): CC(C)Nc1nc(N)n2nc(-c3ccco3)nc2n1
- Ki [1]: 0.0648 µM
- Ki ([2]; read-out: Ki): 4.31 µM
- Ratio Ki [3]: 8.76
- Ki [4]: 0.568 µM
- Ratio Ki [5]: 66.5
- IC50 [6]: > 30 µM

Structure (SMILES): CNc1nc(N)n2nc(-c3ccco3)nc2n1
- Ki [1]: 0.0493 µM
- Ki ([2]; read-out: Ki): 2.57 µM
- Ratio Ki [3]: 31.6
- Ki [4]: 1.56 µM
- Ratio Ki [5]: 52.1
- IC50 [6]: > 30 µM

Structure (SMILES): CNc1nc(NC(=O)Cc2ccccc2)n2nc(-c3ccco3)nc2n1
- Ki [1]: 0.3 µM
- Ki ([2]; read-out: Ki): 8.96 µM
- Ratio Ki [3]: 5.57
- Ki [4]: 1.67 µM
- Ratio Ki [5]: 29.9
- IC50 [6]: > 30 µM

Structure (SMILES): c1coc(-c2nc3nc(NC4CCCCC4)nc(NC4CCCCC4)n3n2)c1
- Ki [1]: 0.177 µM
- Ki ([2]; read-out: Ki): 0.306 µM
- Ratio Ki [3]: 0.73
- Ki [4]: 0.129 µM
- Ratio Ki [5]: 1.73
- IC50 [6]: > 30 µM

Structure (SMILES): CNc1nc(NC(=O)Nc2ccccc2)n2nc(-c3ccco3)nc2n1
- Ki [1]: 0.0996 µM
- Ki ([2]; read-out: Ki): 3.85 µM
- Ratio Ki [3]: 5.74
- Ki [4]: 0.572 µM
- Ratio Ki [5]: 38.6
- IC50 [6]: > 30 µM

Structure (SMILES): c1ccc(CNc2nc(Oc3ccccc3)nc3nc(-c4ccco4)nn23)cc1
- Ki [1]: 0.56 µM
- Ki ([2]; read-out: Ki): > 100 µM
- Ratio Ki [3]: 0.67
- Ki [4]: 0.375 µM
- Ratio Ki [5]: > 178
- IC50 [6]: > 30 µM

Structure (SMILES): c1ccc(Oc2nc(NC3CCCCC3)n3nc(-c4ccco4)nc3n2)cc1
- Ki [1]: 0.113 µM
- Ki ([2]; read-out: Ki): 0.757 µM
- Ratio Ki [3]: 2.6
- Ki [4]: 0.294 µM
- Ratio Ki [5]: 6.7
- IC50 [6]: > 30 µM

Structure (SMILES): CNc1nc(NCc2ccc(F)cc2)n2nc(-c3ccco3)nc2n1
- Ki [1]: 0.235 µM
- Ki ([2]; read-out: Ki): 3.08 µM
- Ratio Ki [3]: 2.37
- Ki [4]: 0.557 µM
- Ratio Ki [5]: 13.1
- IC50 [6]: > 30 µM

Structure (SMILES): Nc1nc(NC2CCCCC2)nc2nc(-c3ccco3)nn12
- Ki [1]: 0.00356 µM
- Ki ([2]; read-out: Ki): 0.138 µM
- Ratio Ki [3]: 104
- Ki [4]: 0.37 µM
- Ratio Ki [5]: 38.8
- IC50 [6]: 13.4 µM

Structure (SMILES): CC(C)Nc1nc(NCc2ccccc2)n2nc(-c3ccco3)nc2n1
- Ki [1]: 0.394 µM
- Ki ([2]; read-out: Ki): > 100 µM
- Ratio Ki [3]: 0.29
- Ki [4]: 0.114 µM
- Ratio Ki [5]: > 253
- IC50 [6]: > 30 µM

Structure (SMILES): O=C(Nc1ccccc1)Nc1nc(NC2CCCCC2)nc2nc(-c3ccco3)nn12
- Ki [1]: 0.00787 µM
- Ki ([2]; read-out: Ki): 0.946 µM
- Ratio Ki [3]: 44.3
- Ki [4]: 0.349 µM
- Ratio Ki [5]: 120
- IC50 [6]: > 30 µM

Structure (SMILES): c1ccc(CNc2nc(NC3CCCCC3)n3nc(-c4ccco4)nc3n2)cc1
- Ki [1]: 0.0152 µM
- Ki ([2]; read-out: Ki): 0.0639 µM
- Ratio Ki [3]: 29.9
- Ki [4]: 0.455 µM
- Ratio Ki [5]: 4.2
- IC50 [6]: > 30 µM

Structure (SMILES): c1ccc(CNc2nc(NC3CCCCC3)nc3nc(-c4ccco4)nn23)cc1
- Ki ([2]; cho): ND(Insoluble)

Structure (SMILES): Nc1nc(NCc2ccccc2)nc2nc(-c3ccco3)nn12
- Ki [1]: 0.00111 µM
- Ki ([2]; read-out: Ki): 0.0946 µM
- Ratio Ki [3]: 27.7
- Ki [4]: 0.0308 µM
- Ratio Ki [5]: 85.2
- IC50 [6]: 2.21 µM

Structure (SMILES): O=C(Nc1nc(NCc2ccccc2)nc2nc(-c3ccco3)nn12)c1ccccc1
- Ki [1]: 0.0952 µM
- Ki ([2]; read-out: Ki): 1.45 µM
- Ratio Ki [3]: 2.63
- Ki [4]: 0.25 µM
- Ratio Ki [5]: 15.2
- IC50 [6]: > 30 µM

Structure (SMILES): Fc1ccc(CNc2nc(NC3CCCCC3)nc3nc(-c4ccco4)nn23)cc1
- Ki [1]: 0.112 µM
- Ki ([2]; read-out: Ki): > 100 µM
- Ratio Ki [3]: 11.6
- Ki [4]: 1.3 µM
- Ratio Ki [5]: > 893
- IC50 [6]: > 30 µM

Structure (SMILES): CNc1nc(NCc2ccccc2)n2nc(-c3ccco3)nc2n1
- Ki [1]: 0.173 µM
- Ki ([2]; read-out: Ki): 2.77 µM
- Ratio Ki [3]: 1.59
- Ki [4]: 0.275 µM
- Ratio Ki [5]: 16
- IC50 [6]: > 30 µM

Structure (SMILES): CC(C)Nc1nc(NC(=O)Cc2ccccc2)n2nc(-c3ccco3)nc2n1
- Ki [1]: 0.393 µM
- Ki ([2]; read-out: Ki): 7.15 µM
- Ratio Ki [3]: 0.65
- Ki [4]: 0.257 µM
- Ratio Ki [5]: 18.2
- IC50 [6]: > 30 µM

Structure (SMILES): O=C(Cc1ccccc1)Nc1nc(NC2CCCCC2)nc2nc(-c3ccco3)nn12
- Ki [1]: 0.0236 µM
- Ki ([2]; read-out: Ki): 1.01 µM
- Ratio Ki [3]: 12.1
- Ki [4]: 0.286 µM
- Ratio Ki [5]: 42.8
- IC50 [6]: > 30 µM

Source: ChEMBL document CHEMBL3751698, “5,7-Disubstituted-[1,2,4]triazolo[1,5-a][1,3,5]triazines as pharmacological tools to explore the antagonist selectivity profiles toward adenosine receptors” (Eur J Med Chem, 2016)
